Source: PubChem BioAssay (several laboratories)
NLRP3 yeast inh: inhibitors of NALP3 inflammasome in yeast. Yeast reconstituted NLRP3/ASC/caspase-1, beta-gal luminescence, 24 h. inhibition, % at 10 µM. 0.39% of 330,000 active. AID 2825;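 active = inhibition of 50% or more; inactive = inhibition below 50%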
PolyA inhibitor: inhibitors of polyadenylation in S. cerevisiae. S. cerevisiae SKY197-pL101 polyadenylation reporter, beta-gal luminescence; efflux-impaired pdr1/pdr3 knockout yeast; score 100 = 6 SD above DMSO. activity score, % at 12 µM. 0.02% of 300,000 active;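 active = lowest replicate activity score at least 50, where 100 means six control SD above control mean; inconclusive = lowest score under 50 but half or more replicates reach 50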;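 note: yeast exposed to compound for 9 h at 30 °C; higher score means more reporter readthrough which indicates perturbed polyadenylation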
NALP1 yeast inh: inhibitors of NALP1 inflammasome in yeast | 0.61% of 280,000 active | inhibition, % at 10 µM | AID 2071 | S. cerevisiae NALP1/ASC/caspase-1 growth, X-gal OD620, 72 h; in the data active = inhibition mostly above about 24%, no sharp cut-off; inactive = mostly below about 32%
T cruzi inh: blocks replication of Trypanosoma cruzi | 1.4% of 300,000 active | T. cruzi beta-gal in NIH3T3, luminescence, 90 h | inhibition, % (test concentration not listed);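 active = mean inhibition across valid replicates above about 55%, limit read from the data; inconclusive = mean below that limit but half or more replicates reach it; inactive = mean below it, under half of replicates reach it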;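 note: signal also drops with host cell toxicity which is not excluded here; higher percent means less beta-gal luminescence so fewer parasites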
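compound dosing = single 50 nL compound addition per well in DMSO | material = NIH/3T3 host cells with β-galactosidase reporter T. cruzi | input = 5,000 host fibroblasts per well | timing = ≥90 h infection period, 3 h prior cell attachment | read-out basis = percent inhibition of parasite-derived β-gal signal | detection = GalScreen β-gal luminescence, detergent lysis, 60 min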
Lmaj promast: inhibitors of Leishmania major promastigote growth; inhibition, % at 10 µM; Leishmania major promastigotes, resazurin fluorescence viability; 9% of 200,000 active; AID 1063; in the data active = inhibition above about 50%;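 note: promastigotes grown with compound for 44 hours at 28 °C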
Calb FLC: C. albicans growth modulation with fluconazole | C. albicans CaCi-2 + fluconazole, Alamar Blue growth, 48 h | growth inhibition, % (no concentration beside the values) | 0.57% of 300,000 active;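 active = growth inhibition above about 58% in most replicates, limit read from the data, passing the limit was not always enough; inconclusive = exactly half the replicates above a set limit; inactive = most replicates below a set limit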;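 note: all wells also contain fluconazole at 8 µg/ml as a sub-toxic cotreatment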
Hits are given with their value; 0 = inactive; ? = inconclusive; - = not tested or not shown. Shown is part of a subset that was picked to be rich in hits.

SMILES	NLRP3 yeast inh	PolyA inhibitor	NALP1 yeast inh	T cruzi inh	Lmaj promast	Calb FLC
Cc1ccsc1C(=O)N1CCC(N2CCC(C(=O)NCC3CCCO3)CC2)CC1 (stereo unspecified)	0	0	0	0	0	0
OC(COc1ccc(CNCCc2ccc(C(F)(F)F)cc2)cc1)CN1CCCCC1 (stereo unspecified)	0	0	0	58.6	100.3	0
CN(C)C(CNC(=S)Nc1cccc(Cl)c1)c1ccccc1 (stereo unspecified)	0	0	0	0	0	0
COC(=O)c1c(NC(=O)Cc2cccs2)sc2c1CCC(C)C2 (stereo unspecified)	0	0	0	0	0	0
CC(C)C(=O)NC(=S)Nc1ccc(S(=O)(=O)N2CCN(C)CC2)cc1	0	0	0	0	87	0
CCN(CC)C(=O)CSc1nnc(-c2ccc(S(=O)(=O)N3CCCC3)cc2)o1	0	0	0	0	98.9	0
CC(C)c1ccc(S(=O)(=O)c2cn(Cc3ccc(F)cc3)c3cc4c(cc3c2=O)OCO4)cc1	0	0	0	0	98.1	0
Cc1cc(/C=N/NC(N)=S)c(C)n1-c1ccc(Cl)cc1	0	0	0	0	89.0	0
Cc1ccc(C(=O)NNC(=O)c2ccc(S(=O)(=O)N3CCCCC3)cc2)cc1	0	-	-	-	-	-
CCCCn1c(=NC(=O)c2ccc3c(c2)OCO3)c(C#N)cc2c(=O)n3cccc(C)c3nc21	0	-	0	-	86.2	-
CCc1ccc(Cn2nnc(C(=O)Nc3ccc(OC)cc3OC)c2N)cc1	0	0	45	0	0	0
CC1(C)C2([N+](=O)[O-])CN3CC1([N+](=O)[O-])CN(C2)C3C(O)C(O)C(O)CO (stereo unspecified)	0	0	-	0	-	0
O=Nc1c(O)n(Cc2ccc(Cl)c(Cl)c2)c2ccccc12	0	0	0	0	77.0	78.6
Cc1cccc(/C=c2\s/c(=C\C(=O)C(C)(C)C)[nH]c2=O)c1	0	0	0	0	0	0
COc1ccc(CNC(=O)C2(c3ccc(Cl)cc3)CC2)cc1	0	0	0	0	0	0
CSc1nnc2c3cc(F)ccc3n(Cc3ccccc3)c2n1	0	0	0	0	-	0
COc1ccc(C(NC(=O)C(C)C)c2c(O)ccc3ccccc23)cc1OC (stereo unspecified)	0	0	0	0	99	0
Fc1ccc(C2Nc3cccc4cccc(c34)N2)cc1	0	0	0	0	-	0
Cc1ccc(NC(=O)CN2CCN(S(=O)(=O)c3ccc(F)cc3)CC2)cc1C	0	-	-	-	-	-
CC(C)CC(=O)Nc1ccc(S(=O)(=O)N2CCCC2)cc1	0	0	0	0	-	0
COc1ccc(C(=O)/C=C/c2ccccc2C(F)(F)F)cc1	0	0	0	0	54	0
O=C(Nc1ccncc1)c1cn(-c2ccccc2)nc1-c1cccs1	0	0	0	0	94.8	0
Cc1ccc(C(C)C)c(OCC(=O)NC2CCN(C)CC2)c1	0	0	0	64	-	-
CN1CCN(c2ccccc2NC(=O)c2ccc(N3CCCCC3)c([N+](=O)[O-])c2)CC1	0	0	0	0	0	0
O=C(NC1CCN(Cc2ccccc2)CC1)C1CCN(S(=O)(=O)c2ccccc2)CC1	0	0	0	57	-	0
SMILES	NLRP3 yeast inh	PolyA inhibitor	NALP1 yeast inh	T cruzi inh	Lmaj promast	Calb FLC
CC1=NN(c2ccccc2)C(=O)/C1=C\C=C\c1ccccc1	0	0	0	0	-	0
CC(C)(C)OC(=O)C[C@H]1C/C=C\C[C@H](CC(=O)N[C@@H](CO)Cc2ccccc2)C(=O)N[C@H](C(C)(C)C)COC1=O	0	-	-	-	-	-
COc1ccccc1N1CCN(c2ccc(-c3ccccc3)nn2)CC1	0	0	0	0	64	?
N#Cc1c(N(CCO)CCO)nc(N)c2c(N)nc3c(c12)CC(=O)N3CC1CCCO1 (stereo unspecified)	0	0	0	0	-	0
CC1CCN(CCCn2c(=S)[nH]c3ccccc3c2=O)CC1	0	0	0	0	99.8	0
COc1ccc(C(=O)/C=C/C(=O)N(CC(=O)NC2CCCCC2)Cc2ccccc2)c(O)c1	-	0	0	59.7	0	0
